Assay outcomes (PubChem)
Sampled rows, rich in hits. Any-hit rate of the full collection: about 3%.
5HT1a antag: human 5-HT1a receptor antagonists, primary screen, cell-based, CHO, Ga15 NFAT-bla reporter; 5-hydroxytryptamine receptor 1A (Homo sapiens), P08908; CHO 5-HT1a Ga15 NFAT-bla reporter, antagonist mode; 0.68% of 62,000 active; AID 612, 2007; inhibition, % at 10 µM;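 active = inhibition above the mean of all tested compounds plus 3 SD, cut at about 43% in these data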;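 note: receptor stimulated by 5-CT agonist at 100 nM near EC80; beta-lactamase reporter measured by ratiometric fluorescence of a cleavable substrate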
5HT1a ag: human 5-HT1a receptor agonists, primary screen, cell-based, CHO, Ga15 NFAT-bla reporter | 5-hydroxytryptamine receptor 1A (Homo sapiens), P08908 | CHO 5-HT1a Ga15 NFAT-bla reporter, FRET ratio; 0% basal, 100% maximal reference agonist | activation, % at 10 µM | 0.56% of 65,000 active | AID 567, 2006;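 active = activation above the screen-wide mean activation plus 3 SD, cut at about 19% in these data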;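 note: 0% = DMSO wells and 100% = 5-CT at EC100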
HTR1E agonist: 5-HT1E receptor agonists, primary screen, cell-based, HTS. AID 574, 2007. 0.69% of 65,000 active. 5-hydroxytryptamine receptor 1E (Homo sapiens), P28566. CHO 5-HT1E Ga15 NFAT-bla reporter, FRET; 0% DMSO wells, 100% control agonist wells. activation, % at 6 µM;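 active = activation above a set limit, the screen-wide mean activation plus 3 SD, cut at about 8.5% in these data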;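 note: 100% = positive control agonist at 1 µM giving full maximal response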
Target sequence (P28566 whole entry, looked up): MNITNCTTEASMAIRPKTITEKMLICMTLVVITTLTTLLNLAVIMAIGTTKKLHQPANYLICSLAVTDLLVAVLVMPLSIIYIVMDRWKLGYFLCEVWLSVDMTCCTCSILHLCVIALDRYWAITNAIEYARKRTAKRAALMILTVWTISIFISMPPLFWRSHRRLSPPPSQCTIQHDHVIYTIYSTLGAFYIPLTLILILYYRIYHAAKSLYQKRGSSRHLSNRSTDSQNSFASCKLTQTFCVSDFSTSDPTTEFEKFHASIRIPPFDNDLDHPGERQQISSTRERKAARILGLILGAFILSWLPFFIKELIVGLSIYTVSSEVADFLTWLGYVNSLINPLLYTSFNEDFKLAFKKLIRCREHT
S1P3 ag: human S1P3 receptor agonists, primary screen, cell-based, primary and confirmation, NFAT-BLA reporter | 0.1% of 60,000 active | activation, % at 4.5 µM | S1P3 NFAT-BLA reporter cells, agonism, FRET ratio; relative to 1 µM S1P, basal subtracted | Sphingosine 1-phosphate receptor 3 (Homo sapiens), Q99500;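 active = activation above the screen-wide mean plus 3 SD, cut at about 4.5% in these data, passing the limit was not always enough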
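material = human S1P3 NFAT-BLA reporter CHO cells | schedule = 4 h compound at 37 °C, 2 h substrate at RT | measured by = fluorescent BLA substrate, ex 405 nm, em 460/535 nm ratio | controls = 1 µM S1P reference | replication = primary once, confirmation triplicate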
S1P1 ag-PAM: S1P1 agonists and agonism potentiators, primary screen, cell-based, primary and confirmation screens, CRE-bla reporter; Sphingosine 1-phosphate receptor 1 (Homo sapiens), P21453; S1P1 CRE-bla cells, forskolin, beta-lactamase FRET, potentiator mode; S1P1 agonist co-added at EC20, 2 nM; 100% = saturating reference agonist, 0% = basal; activation, % at 9.5 µM; 0.57% of 56,000 active; AID 449, 2006;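 active = activation above a cutoff set at the mean activation of all tested compounds plus 3 SD, cut at about 54% in these data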;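 note: forskolin at 4 µM as EC80 and the EC20 agonist is SEW2871; 100% = SEW2871 at its EC100 plus forskolin at EC80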
5HT1E antag: 5-HT1E receptor antagonists, primary screen, cell-based, HTS; inhibition, % at 6 µM; 0.99% of 65,000 active; CHO 5-HT1E Ga15 NFAT-bla reporter, FRET, antagonist; 5-hydroxytryptamine receptor 1E (Homo sapiens), P28566;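 active = inhibition above a set limit, the mean inhibition across every tested compound plus 3 SD, cut at about 29% in these data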;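 note: signal is the 460 over 535 nm emission ratio of beta-lactamase substrate; 0% = agonist plus DMSO wells and 100% = wells without agonist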
Numbers without * were called inactive; . = not tested or not shown.

SMILES	5HT1a antag	5HT1a ag	HTR1E agonist	S1P3 ag	S1P1 ag-PAM	5HT1E antag
COCc1c(C)cc(C)c(/C=N/O)c1C	-9	-2	0	-1	-5	-7
COCc1cc(C)nc(SCC(=O)Nc2cccc3cccnc23)c1C#N	1	6	0	1	-18	42*
CCOC(=O)c1ccc(CNC(=O)c2cc3cccc(OC)c3oc2=O)o1	-13	0	0	0	-23	-1
CN1CCN(c2nc(N3CCN(c4ccccc4)CC3)ncc2F)CC1	11	-1	35*	-1	-31	9
COc1nc(OC)nc(N2CCC(C(=O)Nc3cccc4ccccc34)CC2)n1	10	-4	0	-1	-16	8
O=C(Cn1nc(C(F)(F)F)c2c1CCC2)N1CCN(c2ccccc2)CC1	4	-3	0	0	-4	2
Cn1cc(CN2CCN(c3ccccc3)CC2)c2ccccc21	13	-3	12*	.	.	-8
Cc1nc2oc3c(NCc4ccccc4)ncnc3c2c2c1COC(C)(C)C2	3	4	1	-1	-16	6
CCOc1ccc(N2C(=O)CC(N3CCN(C4CCc5ccccc5C4)CC3)C2=O)cc1 (configuration not stated)	9	-3	-1	-2	-7	4
CCCSc1nc(N)c(C#N)c(-c2ccc(C)cc2)c1C#N	-23	1	0	-1	8	1
Cc1[nH]nc2c1C(C(C)C)C(C#N)=C(N)O2 (configuration not stated)	12	-6	0	0	-2	0
O=C(COc1ccccc1)NC(Cc1c[nH]c2ccccc12)C(=O)O (configuration not stated)	2	1	1	-1	-18	-13
COc1cccc(C2=CC(c3ccccc3)n3nnnc3N2)c1 (configuration not stated)	.	-2	-1	-5	19	12
CCn1c(=O)c(C2=NS(=O)(=O)c3ccccc3N2)c(O)c2ccccc21	7	-2	0	-1	0	2
O=C(CN(C(=O)CSc1nnc(COc2ccccc2)o1)c1ccc(F)cc1)NC1CCCC1	13	40*	0	-1	21	-3
O=C(N1CCN(c2ccccn2)CC1)N1c2ccccc2Sc2ccccc21	48*	0	0	-1	8	37*
N#CCCN1CCN(C(=S)c2ccc(-c3cc(Cl)ccc3Cl)o2)CC1	10	-5	0	0	14	31*
O=C(Nc1ncnc2c1CCC2)C12CC3CC(CC(C3)C1)C2	2	40*	0	-1	-2	16
Cc1nc(N2CCN(C)CC2)c2c(C)c(C(=O)Nc3ccc(F)cc3)sc2n1	-8	0	20*	.	.	-9
COc1ccc(-c2noc(CSc3ccccc3)n2)cc1OC	-5	1	0	-1	-1	-1
CCN(CCNC(=O)C1CCN(S(=O)(=O)c2cccc3cccnc23)CC1)c1ccccc1	-15	1	2	0	-6	-9
O=c1c2ccccc2nc(SCc2cn3ccsc3n2)n1-c1ccc(F)cc1	19	6	0	0	-21	37*
O=C(C1CCCN(S(=O)(=O)c2cccc3cccnc23)C1)N1CCN(c2ccccc2F)CC1 (configuration not stated)	-17	0	1	-2	44	-7
CC(=O)Nc1cccc(NC(=O)CCCC(=O)O)c1	5	-3	28*	-1	-21	4
Cc1ccc2nc3c(cc(C#N)c(=O)n3-c3nccs3)c(=O)n2c1	-88	59*	13*	12*	-110	-31
SMILES	5HT1a antag	5HT1a ag	HTR1E agonist	S1P3 ag	S1P1 ag-PAM	5HT1E antag
Cc1nc(NC(=O)CSc2ccccc2N)sc1C	2	-2	0	0	-6	0
Cc1sc2ncnc(SCC(=O)NC(=O)NCc3ccco3)c2c1C	27	98*	0	0	-28	28
Cc1csc(NC(=O)C(Cc2ccccc2)n2cccc2)n1 (configuration not stated)	8	-1	-1	0	81*	3
CCOC(=O)C1=C(CS(=O)(=O)c2ccc(F)c(C)c2)NC(=O)NC1c1ccc(O)c(O)c1 (configuration not stated)	-1	-2	0	0	7	0
CCC(C)(C)n1nnnc1C(c1ccccn1)N1CCOCC1 (configuration not stated)	2	-2	-1	0	-9	-2
CC(=O)C1=C(C)NC(SCC(=O)c2cc(Cl)ccc2Cl)=C(C#N)C1c1ccco1 (configuration not stated)	33	-3	0	-2	52	31*
O=C1c2[nH]nc(-c3ccccc3O)c2C(c2ccccc2)N1Cc1ccco1 (configuration not stated)	44*	2	0	-2	-10	-8
COc1ccc(OC)c(-c2csc(N(Cc3ccco3)C(=O)c3cccs3)n2)c1	43*	5	2	-2	22	2
COC(=O)NCC12CC3CC(C1)CC(CNC(=O)OC)(C3)C2	.	1	-1	-4	3	-3
S=C(c1ccc(-c2ccccc2Cl)o1)N1CCOCC1	-5	0	0	-1	-11	1
COc1nc(OC)nc(N2CCC(C(=O)Nc3cccc4c3CCCC4)CC2)n1	0	22*	0	0	-2	1
N#CCSc1nc2cc(C(=O)N3CCC(C(N)=O)CC3)ccc2c2nc3ccccc3n12	8	-2	-1	1	-44	53*
O=C(O)c1ccc(Cl)c(S(=O)(=O)NCc2ccco2)c1	4	-3	0	-1	-5	-2
CN=C1CC(C)(C)CC(=O)/C1=C(/O)CCC(=O)NC	2	1	0	0	8	3
Cc1ccc(CCNC(=O)c2coc3nc4ccccc4nc23)cc1	-17	3	13*	1	-48	-3
CCOC(=O)C1CCCN(C(=O)c2cc3c(-c4cccc(OC)c4)nn(C)c3s2)C1 (configuration not stated)	16	-2	1	-1	-10	26
CN(C)c1oc(-c2ccc(OCc3ccccc3)cc2)nc1C#N	-12	0	2	-1	72*	2
